Experimental data reported in ChEMBL document CHEMBL1125728, “Dopamine autoreceptor agonists as potential antipsychotics. 2. (Aminoalkoxy)-4H-1-benzopyran-4-ones” (J Med Chem, 1991).

What was measured:
D(2) dopamine receptor = D(2) dopamine receptor (Rattus norvegicus, UniProt P61169); assay: Compound was tested for its inhibitory effect on the binding profile in Dopamine receptor D2 using [3H]haloperidol in rat brain.; format: tissue-based
Method in brief: (§1)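 Rat brain receptor binding with the stated radioligands. IC50 obtained by nonlinear regression from four to five concentrations. [3H]flupenthixol and [3H]N-propylnorapomorphine values come from four independent determinations each, and the [3H]haloperidol value from two experiments. Remaining ligands were determined once.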

Rattus norvegicus [1] = assay: Compound tested for % reversal of DOPA accumulation at an intraperitoneal dose of 30 mg/kg.; format: functional
Method in brief: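 Rats dosed 1 h before sacrifice, with GBL (750 mg/kg ip) at 30 min and NSD 1015 (100 mg/kg ip) at 25 min before sacrifice. Striatal DOPA measured by HPLC with electrochemical detection. Value is percent reversal of the GBL-induced DOPA rise.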

Rattus norvegicus [2] = assay: Effect on DOPA accumulation level at an intraperitoneal dose of 30 mg/kg in rat.; format: functional
[3] = target: T1, Adrenergic receptor alpha-2 (Rattus norvegicus, UniProt P22086+P19328+P22909); assay: Compound was tested for its inhibitory effect on the binding profile in Alpha-2 adrenergic receptor using [3H]p-aminoclonidine in rat brain.; format: tissue-based; method in brief: as §1
T1 sequence (P22086 whole entry): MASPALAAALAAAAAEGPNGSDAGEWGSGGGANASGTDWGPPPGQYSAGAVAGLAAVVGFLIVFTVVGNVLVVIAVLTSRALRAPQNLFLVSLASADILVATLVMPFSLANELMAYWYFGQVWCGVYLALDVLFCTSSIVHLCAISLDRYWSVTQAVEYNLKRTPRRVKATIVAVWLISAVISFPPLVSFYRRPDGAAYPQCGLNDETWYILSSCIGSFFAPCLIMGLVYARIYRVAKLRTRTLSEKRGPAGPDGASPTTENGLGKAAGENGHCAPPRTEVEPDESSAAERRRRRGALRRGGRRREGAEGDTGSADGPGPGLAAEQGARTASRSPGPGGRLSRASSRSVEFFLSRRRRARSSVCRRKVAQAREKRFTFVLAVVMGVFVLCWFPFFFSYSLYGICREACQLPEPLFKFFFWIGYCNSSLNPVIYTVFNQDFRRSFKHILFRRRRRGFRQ
T1 sequence (P19328 whole entry): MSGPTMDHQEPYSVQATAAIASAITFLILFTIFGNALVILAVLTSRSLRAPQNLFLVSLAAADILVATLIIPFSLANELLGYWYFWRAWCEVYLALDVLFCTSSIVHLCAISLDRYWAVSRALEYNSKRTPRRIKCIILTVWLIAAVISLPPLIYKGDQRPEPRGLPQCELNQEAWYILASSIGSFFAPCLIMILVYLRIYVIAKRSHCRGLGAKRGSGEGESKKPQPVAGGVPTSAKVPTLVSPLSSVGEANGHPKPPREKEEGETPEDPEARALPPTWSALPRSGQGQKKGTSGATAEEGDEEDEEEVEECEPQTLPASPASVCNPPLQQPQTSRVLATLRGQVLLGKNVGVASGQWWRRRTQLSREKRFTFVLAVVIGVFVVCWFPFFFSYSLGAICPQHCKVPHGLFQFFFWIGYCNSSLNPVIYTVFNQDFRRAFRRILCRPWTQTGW
T1 sequence (P22909 whole entry): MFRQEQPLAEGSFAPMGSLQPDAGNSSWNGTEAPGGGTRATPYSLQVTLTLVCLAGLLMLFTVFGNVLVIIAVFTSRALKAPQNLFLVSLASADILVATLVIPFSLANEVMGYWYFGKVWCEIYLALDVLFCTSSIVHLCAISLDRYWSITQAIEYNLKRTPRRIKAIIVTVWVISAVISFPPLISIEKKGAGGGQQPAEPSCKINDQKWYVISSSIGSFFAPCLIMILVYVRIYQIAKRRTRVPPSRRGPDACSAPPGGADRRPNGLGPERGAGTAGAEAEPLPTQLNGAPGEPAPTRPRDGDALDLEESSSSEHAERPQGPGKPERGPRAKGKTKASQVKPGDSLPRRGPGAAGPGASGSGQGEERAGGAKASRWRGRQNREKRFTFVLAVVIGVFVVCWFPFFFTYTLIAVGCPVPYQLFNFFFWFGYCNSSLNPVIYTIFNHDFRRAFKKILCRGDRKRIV

Rattus norvegicus [4] = assay: Compound tested for its effect on reversal of 6-OHDA induced depression in rats after sc administration.; format: functional
Method in brief: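 Rats lesioned at least 1 month earlier with 6-OHDA (20 μg icv) plus pargyline (50 mg/kg ip) and desipramine (25 mg/kg ip), giving about 90% brain DA depletion. Drug given sc, then locomotor activity recorded for 30 min from dosing. ED200 estimated from three or four doses, six rats per dose.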

Rattus norvegicus [5] = assay: Percentage of rats showing signs of stereotyped behavior at 17 mg/kg peroral dose and followed 1 hr later by 10 mg/kg sc of SKF-38393 and animals observed for 60 min postdose before being; format: functional
Method in brief: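 Part 2: oral dose given to naive rats, six per dose, followed 1 h later by SKF 38393 (10 mg/kg sc). Stereotypy (repetitive rearing, head-swaying, sniffing, licking, gnawing lasting ≥5 s) rated over 60 min. Reported as percent of rats affected.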

[6] = Compound was tested for its inhibition of Sidman avoidance after peroral administration in Squirrel monkeys.; format: functional; conditions: po
Method in brief: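 Sidman avoidance in mature squirrel monkeys, oral dosing. ED50 ± SEM generated from three doses, four animals per dose.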

Rattus norvegicus [7] = assay: Compound tested for its effective dose to inhibit rat locomotor activity after sc administration of the compound.; format: functional
Method in brief: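 Rats dosed sc, with locomotor activity recorded for 30 min immediately after dosing. ED50 generated from four to five doses using 5–12 animals per dose, reported with ±95% confidence limits.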

D(1A) dopamine receptor = D(1A) dopamine receptor (Rattus norvegicus, UniProt P18901); assay: Compound was tested for its inhibitory effect on the binding profile in Dopamine receptor D1 using [3H]flupenthixol in rat brain.; format: tissue-based; method in brief: as §1
[8] = Compound tested for its liability for extrapyramidal side effects (EPS) in terms of no. of animals showing signs of EPS/no. of animals tested upon po administration at a dose of 80 mg/Kg; 0/3; format: functional
[9] = target: Serotonin 2 (5-HT2) receptor (Rattus norvegicus, UniProt P30994+P08909+P14842); assay: Compound was tested for its inhibitory effect on the binding profile in 5-hydroxytryptamine 2 receptor using [3H]spiroperidol in rat brain.; format: tissue-based; method in brief: as §1
Rattus norvegicus [10] = assay: Compound tested for % inhibition of DA neuronal firing at an intraperitoneal dose of 2.5 mg/kg.; format: functional; conditions: ip

Chain of D(2) dopamine receptor (P61169 whole entry): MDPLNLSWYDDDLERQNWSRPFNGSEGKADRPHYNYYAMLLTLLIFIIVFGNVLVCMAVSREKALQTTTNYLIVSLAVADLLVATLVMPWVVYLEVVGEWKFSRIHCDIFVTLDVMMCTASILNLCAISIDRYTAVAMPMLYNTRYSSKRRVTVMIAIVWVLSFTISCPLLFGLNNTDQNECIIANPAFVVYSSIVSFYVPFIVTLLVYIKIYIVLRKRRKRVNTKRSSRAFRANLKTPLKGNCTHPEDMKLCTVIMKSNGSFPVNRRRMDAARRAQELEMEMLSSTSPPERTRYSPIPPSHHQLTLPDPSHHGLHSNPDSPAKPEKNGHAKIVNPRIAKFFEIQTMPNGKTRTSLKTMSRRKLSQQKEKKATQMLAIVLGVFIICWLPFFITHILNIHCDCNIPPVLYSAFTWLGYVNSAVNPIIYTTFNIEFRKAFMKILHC
Chain of D(1A) dopamine receptor (P18901 whole entry): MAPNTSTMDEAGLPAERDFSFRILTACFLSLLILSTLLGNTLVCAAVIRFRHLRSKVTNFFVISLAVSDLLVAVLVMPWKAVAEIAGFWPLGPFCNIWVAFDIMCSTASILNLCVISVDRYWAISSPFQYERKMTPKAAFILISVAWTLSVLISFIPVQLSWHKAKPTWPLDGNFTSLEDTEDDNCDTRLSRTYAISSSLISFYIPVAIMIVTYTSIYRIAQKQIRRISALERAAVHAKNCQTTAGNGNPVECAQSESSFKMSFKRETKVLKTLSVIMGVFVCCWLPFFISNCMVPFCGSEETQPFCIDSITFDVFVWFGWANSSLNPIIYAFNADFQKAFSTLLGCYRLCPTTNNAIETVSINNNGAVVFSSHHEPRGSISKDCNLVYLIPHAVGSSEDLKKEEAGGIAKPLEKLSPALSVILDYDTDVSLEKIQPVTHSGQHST

IC50 (D(2) dopamine receptor): 1.08 µM
IC50 [3]: 2.6 µM
IC50 (D(1A) dopamine receptor): 21.7 µM
IC50 [9]: 1 µM
SMILES: O=c1ccoc2cc(OCCCN3CCN(c4ccccn4)CC3)ccc12
Reversal (Rattus norvegicus [1]): 100%
DOPA level (Rattus norvegicus [2]): 0.28 µg/g
ED200 (Rattus norvegicus [4]): > 5 mg/kg
Animals (Rattus norvegicus [5]): 0%
ED50 [6]: 6 mg/kg
ED50 (Rattus norvegicus [7]): 0.58 mg/kg
EPS [8]: 0
inhibition in vivo at 2.5 mg/kg (Rattus norvegicus [10]): 93%
